We go through two molecules from ChEMBL document CHEMBL2062479, “Synthesis and biological evaluation of derivatives of 2-{2-fluoro-4-[(2-oxocyclopentyl)methyl]phenyl}propanoic acid: nonsteroidal anti-inflammatory drugs with low gastric ulcerogenic activity” (J Med Chem, 2012).

Data set [1] has as its target T1, Prostaglandin G/H synthase 2 (Homo sapiens) (UniProt P35354).
T1 sequence (whole entry): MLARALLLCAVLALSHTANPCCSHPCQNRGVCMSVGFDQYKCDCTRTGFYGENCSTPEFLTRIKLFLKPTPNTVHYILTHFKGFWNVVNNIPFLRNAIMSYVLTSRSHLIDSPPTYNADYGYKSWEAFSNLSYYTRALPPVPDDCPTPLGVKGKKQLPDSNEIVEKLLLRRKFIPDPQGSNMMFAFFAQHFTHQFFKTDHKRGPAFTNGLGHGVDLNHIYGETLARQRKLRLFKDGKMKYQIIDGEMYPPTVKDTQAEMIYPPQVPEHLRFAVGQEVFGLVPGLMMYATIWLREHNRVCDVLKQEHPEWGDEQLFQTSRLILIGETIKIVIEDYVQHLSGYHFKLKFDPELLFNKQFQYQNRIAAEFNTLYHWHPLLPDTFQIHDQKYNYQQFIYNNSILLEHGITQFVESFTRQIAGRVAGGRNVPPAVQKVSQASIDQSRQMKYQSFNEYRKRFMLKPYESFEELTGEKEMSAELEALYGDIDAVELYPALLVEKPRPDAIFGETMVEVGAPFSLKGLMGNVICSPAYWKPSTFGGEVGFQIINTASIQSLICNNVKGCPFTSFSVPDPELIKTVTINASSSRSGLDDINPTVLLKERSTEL
The experiment in a line: Inhibition of LPS-stimulated human whole blood COX-2 assessed as inhibition of PGE2 production at 10 uM by EIA. In a few lines:
(§1)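 Human whole blood COX assay, with COX-1 and COX-2 read as prostaglandin biosynthesis. Relative inhibition (%) was taken at fixed test concentrations of 10 and 100 μM. Mean ± SEM, n = 3−6.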

Data set [2] concerns the target T1, Prostaglandin G/H synthase 2 (Homo sapiens). The experiment in a line: Inhibition of LPS-stimulated human whole blood COX-2 assessed as inhibition of PGE2 production at 100 uM by EIA. A digest of the protocol:
as §1

In data set [3] the target is T2, Prostaglandin G/H synthase 1 (Homo sapiens, UniProt P23219). The experiment in a line: Inhibition of human whole blood COX-1 assessed as inhibition of TXB2 production by EIA. In a few lines: (§2)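 Human whole blood COX-1 and COX-2 assay run over a range of test concentrations. IC50 was fitted to a four-parameter logistic dose−response curve, and the COX-1/COX-2 ratio was computed from the two IC50 values. Mean ± SEM, n = 3−6.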

In data set [4] the target is T3, Prostaglandin G/H synthase 2 (Homo sapiens, UniProt P35354).
T3 sequence (P35354 whole entry): T1 sequence (whole entry)
Kind of data set: Inhibition of LPS-stimulated human whole blood COX-2 assessed as inhibition of PGE2 production by EIA. A digest of the protocol: as §2

The species named for a further data set is Homo sapiens. The experiment in a line: Selectivity index, ratio of IC50 for human COX1 to IC50 for human COX2. A digest of the protocol:
as §2

For data set [5], the system named is Rattus norvegicus. Kind of data set: Antiinflammatory activity against Wistar rat assessed as inhibition of carrageenan induced edema volume at 37.3 uM/kg, po administered 1 hr prior carrageenan-challenge measured after 3 hrs post challenge. It is filed as functional. In a few lines: (§3)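 Oral dose of 37.3 μM/kg. Carrageenan (1%) was injected intradermally into the left hindpaw 1 h later. Edema was measured 3 h and 6 h after challenge, and relative inhibition of the edema volume increase was calculated. Mean ± SEM, n = 3−6.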
On the technique in general: The carrageenan paw model is a standard test of acute inflammation.

Data set [6] relates to Rattus norvegicus. The experiment in a line: Antiinflammatory activity against Wistar rat assessed as inhibition of carrageenan induced edema volume at 37.3 uM/kg, po administered 1 hr prior carrageenan-challenge measured after 6 hrs post challenge. It is filed as functional. In a few lines:
as §3

Data set [7] deals with Rattus norvegicus. The experiment in a line: Toxicity in rat assessed as gastric ulcerogenic activity at 0.37 to 7.45 mM/kg, po measured after 8 hrs. As to conditions: in vivo. The data set is classed as organism-based, Stomach. A digest of the protocol:
(§4)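 Rats were given oral doses of 0.37, 0.75, 1.12, 1.86, 3.73 or 7.45 mM/kg. Stomachs were removed 8 h later and scored for hemorrhagic damage. Mean ± SEM, n = 3−6.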

Data set [8] concerns Rattus norvegicus. The experiment in a line: Toxicity in rat assessed as gastric ulcerogenic activity at 7.45 mM/kg, po measured after 8 hrs. It is filed as organism-based, Stomach. As to conditions: in vivo, 7450 µM. A digest of the protocol: as §4
Data set [9] concerns the target T2, Prostaglandin G/H synthase 1. Kind of data set: Inhibition of human whole blood COX-1 assessed as inhibition of TXB2 production at 10 uM by EIA. In a few lines:
as §1

For data set [10] the target is unchanged. The experiment in a line: Inhibition of human whole blood COX-1 assessed as inhibition of TXB2 production at 100 uM by EIA. A digest of the protocol:
as §1

The subject of data set [11] is Rattus norvegicus. The experiment in a line: Antiinflammatory activity against Wistar rat assessed as inhibition of carrageenan induced edema volume at 3.73 to 37.3 uM/kg, po administered 1 hr prior carrageenan-challenge measured after 3 to 6 hrs post challenge. The data set is classed as functional, organism-based. A digest of the protocol:
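Rats dosed orally at 3.73, 11.2 or 37.3 μM/kg. Carrageenan (1%) was injected intradermally into the left hindpaw 1 h after dosing. Footpad edema was measured 3 and 6 h after carrageenan, and relative inhibition of the edema volume increase was calculated. Mean ± SEM, n = 3−6.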

The source made the active and inactive calls. The calls are words filed in the database; no cut-off is given here.

T2 sequence (P23219 whole entry): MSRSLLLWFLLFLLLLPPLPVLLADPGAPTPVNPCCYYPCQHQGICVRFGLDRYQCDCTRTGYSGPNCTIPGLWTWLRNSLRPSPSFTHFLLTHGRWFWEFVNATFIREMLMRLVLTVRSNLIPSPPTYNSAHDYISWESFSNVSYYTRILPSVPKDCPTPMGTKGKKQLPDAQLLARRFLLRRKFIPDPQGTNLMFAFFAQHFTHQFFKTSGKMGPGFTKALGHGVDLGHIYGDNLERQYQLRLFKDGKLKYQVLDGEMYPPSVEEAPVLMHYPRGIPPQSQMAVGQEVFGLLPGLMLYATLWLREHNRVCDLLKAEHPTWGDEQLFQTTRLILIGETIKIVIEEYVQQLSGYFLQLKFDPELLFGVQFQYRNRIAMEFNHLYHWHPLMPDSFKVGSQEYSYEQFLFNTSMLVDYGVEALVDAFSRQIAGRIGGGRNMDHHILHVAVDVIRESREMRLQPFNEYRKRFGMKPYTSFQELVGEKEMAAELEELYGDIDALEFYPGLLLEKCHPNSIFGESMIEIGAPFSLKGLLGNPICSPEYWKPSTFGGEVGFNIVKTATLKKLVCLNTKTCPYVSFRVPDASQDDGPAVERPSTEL

Consider `CC(C(=O)O)c1ccc(OC2CCCC2)cc1F` (stereo not drawn), for which the inhibition in data set [1] was 39.7%; in data set [2], 96.4%; in [9], 65%; in [10], 81.4%. The 50% inhibitory concentration (IC50) in data set [3] came out at 3 µM; in data set [4], 26.3 µM. Also, the Ratio IC50 in the data set filed under Homo sapiens was 0.1. Moreover, the results for the “inhibition (INH)” value in the data set with Rattus norvegicus [5] and in the data set with Rattus norvegicus [6] were 40.4% and 51.9%, respectively. Besides, the Activity entry with Rattus norvegicus [7] and in the data set with Rattus norvegicus [8] was “Non-toxic” throughout.
As to `CC(C(=O)O)c1ccc(NC2CCCC2)cc1F` (stereo not drawn), the inhibition in data set [1] was 40.7%; in [2], 91.9%; in data set [9], 34.7%; in data set [10], 92%. The IC50 in [3] is 15.6 µM; in data set [4] it was 21.3 µM. The Ratio IC50 in the data set listed under Homo sapiens worked out at 0.7. The “inhibition (INH)” value in the data set on Rattus norvegicus [5] was determined as 45.5%; in the data set with Rattus norvegicus [6], 60.1%. The Activity result in the data set with Rattus norvegicus [7] and in the data set with Rattus norvegicus [8] was “Non-toxic” each time. In the data set with Rattus norvegicus [11], the inhibition result is “Active”.

The inhibition is how much of the control response was suppressed. Broadly, the IC50 is the point on the concentration scale where inhibition reaches its midpoint.
